High-throughput results (PubChem)
Only some compounds are listed: those with a hit (about 4.8% of all), similar ones and a draw of the others.
697 NFkB inh – inhibitors of PMA/ionomycin-induced NF-kB reporter, 697 cells, primary screen, B-cell NF-kB inhibitor project, cell-based, luminescence, uHTS; AID 435022, 2010; hit rate 0.33% among 330,000; 697 B-cell NF-kB luciferase reporter, 16 h; inhibition, % at 4 µM; in the data active = inhibition above about 35%
HSF1 inh – HSF1 inhibitors in luciferase reporter cells, primary screen, cell-based, NIH3T3, luminescence | NIH3T3-HGL HSE-luciferase, MG132-induced, luminescence 8 h; stronger effect = lower value | activity change, negative = inhibition, % at 7.5 µM (by protocol) | hit rate 0.77% among 300,000;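 active = more than half of replicate wells show activity change below -50%, luminescence cut by over half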;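 also: luciferase reports HSF-1 transcriptional activity via heat shock element; 0% = median of DMSO wells and -100% = zero luminescence signal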
Jurkat NFkB inh – inhibitors of induced NF-kB luciferase reporter, primary screen, TCR NF-kB activation inhibitor project, cell-based, luminescence, uHTS; Jurkat, PMA/ionomycin-induced NF-kB luciferase reporter; hit rate 0.53% among 330,000; AID 435003, 2010; inhibition, % at 4 µM; in the data active = inhibition above about 50%
GPR7 antagonist – GPR7 receptor antagonists, primary screen, cell-based, fluorescence, single concentration; GPR7-expressing cells, fluorescence antagonist assay; inhibition, % at 4.4 µM; hit rate 1.1% among 290,000; AID 1861, 2009; in the data active = inhibition above about 16%, passing the limit was not always enough;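 also: cells stimulated with the agonist NPW; 0% = agonist with vehicle and 100% = vehicle without agonist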
Target sequence (P48145 whole entry, looked up): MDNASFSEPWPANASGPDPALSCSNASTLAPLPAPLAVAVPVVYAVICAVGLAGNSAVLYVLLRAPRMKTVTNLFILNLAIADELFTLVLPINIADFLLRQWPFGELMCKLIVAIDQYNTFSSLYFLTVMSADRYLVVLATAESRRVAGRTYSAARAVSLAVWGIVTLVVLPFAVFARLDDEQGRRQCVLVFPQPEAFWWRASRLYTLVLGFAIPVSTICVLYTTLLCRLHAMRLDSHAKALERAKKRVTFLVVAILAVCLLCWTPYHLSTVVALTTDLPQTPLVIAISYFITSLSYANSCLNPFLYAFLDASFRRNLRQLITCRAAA
T cruzi inh – inhibitors of intracellular T. cruzi growth, primary screen, luminescence, NIH3T3 host cells | hit rate 1.4% among 300,000 | inhibition, % (concentration not given with the values) | T. cruzi beta-gal in NIH3T3, 90 h;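 active = mean inhibition across valid replicates above about 55%, limit read from the data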;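 also: signal also drops with host cell toxicity which is not excluded here; 0% = plate median of DMSO wells and 100% = zero luminescence signal; higher percent means less beta-gal luminescence so fewer parasites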
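assay system = mouse NIH/3T3 fibroblasts infected with β-gal-expressing T. cruzi Tulahuen C4 | input = 5,000 NIH/3T3 host cells per well | buffer or medium = DMEM plus 2% FBS | timing = 3 h host attachment, then at least 90 h co-culture | measured by = GalScreen luminescence, 60 min | evaluation = luminescence reflecting intracellular parasite burden, expressed as percent inhibition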
HSF-1 act – HSF-1 activators, primary screen, NIH3T3-HGL cells, MG132 stress, luminescence, single point; AID 504408, 2011; hit rate 1.7% among 300,000; NIH3T3-HGL HSF-1 luciferase reporter, 8 h; 100% = twice DMSO control signal; activation, % at 9 µM;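 active = mean replicate activation of at least 50% with a set share of replicates each reaching 50%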;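 also: 0% = median of the neutral control wells and 100% = twice that signal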
* hit, by the source's call; u = inconclusive; x = no result given.

SMILES | 697 NFkB inh | HSF1 inh | Jurkat NFkB inh | GPR7 antagonist | T cruzi inh | HSF-1 act
N#CC(CO)(Cc1ccc(OC(F)F)cc1)c1nc2ccccc2[nH]1 (stereo not given) | 5 | 46 | 8 | 1 | -24 | 72*
O=C(NC(CC(=O)N1CCN(c2ccc([N+](=O)[O-])cc2)CC1)c1ccccc1)c1ccccc1Cl (stereo not given) | 4 | 3 | 1 | 4 | -20 | 1
COc1ccc(S(=O)(=O)N(C)c2ccc(C(=O)NC3CCCC3)cc2)cc1 | 2 | 1 | 6 | -8 | 11 | -12
CC(=O)Nc1nc(S(=O)(=O)c2ccc(C)cc2)c(Cl)s1 | -1 | -11 | 6 | 5 | -1 | -6
Cn1c(C(=O)N2CCN(c3nc4ccccc4s3)CC2)cc2sccc21 | 17 | -5 | 5 | -8 | 2 | 3
COc1cc(C(=O)NNC(=S)NC(=O)/C=C/c2ccccc2)cc(OC)c1OC | 20 | -1 | 24 | -11 | -33 | 16
CCOC(=O)c1sc2ncnc(N3CCN(C(=O)OCC)CC3)c2c1C | -6 | -7 | 10 | -8 | 14 | 1
Nc1cc(=O)[nH]c(SCC(=O)N2N=C(c3ccc4ccccc4c3)CC2c2ccccc2)n1 (stereo not given) | -23 | 34 | -10 | 2 | -11 | 46
O=C(NCCc1ccccc1)c1cccc(Br)c1 | -100 | 37 | -92 | -6 | -17 | 65*
COc1ccc(CNC(=O)CN2C(=O)C3C4C=CC(C4)C3C2=O)cc1 (stereo not given) | 22 | 3 | 7 | -1 | -8 | 7
Cc1nc2cc(NC(=O)Nc3ccc(Br)cc3)ccc2o1 | -119 | 19 | -90 | -4 | 13 | 58*
CCOc1ncccc1C(=O)OCC(=O)Nc1cc(S(=O)(=O)N2CCOCC2)ccc1C | -12 | -10 | 7 | -12 | -7 | 7
CN1CCC(=C(c2ccc(Cl)cc2)c2ccccn2)CC1 | -6 | -10 | -1 | 6 | 69* | 4
O=C(/C=C/c1ccccc1)Nc1ccc(Br)cn1 | -151 | x | -11 | 10 | -65 | x
O=C1NC(Cc2ccccc2)C(=O)N1Cc1cc([N+](=O)[O-])cc2c1OCOC2 (stereo not given) | 19 | 0 | -7 | -6 | 6 | 6
COCCNc1nnnc2c1sc1nc(N3CCOCC3)c3c(c12)CCCC3 | x | x | x | -11 | x | x
CNC(=S)NNC(=O)COc1ccccc1C | 19 | 15 | 12 | -12 | -11 | 57*
C=C(C)COc1ccc(-c2ncncc2-c2ccccc2OC)c(O)c1 | 1 | 4 | 21 | 1 | 66* | -16
CSc1ccc(CN(C)Cc2cc(=O)oc3c(C)c(C)ccc23)cc1 | -14 | -69* | 7 | -7 | 36 | -75
COCC1CCCCN1C(=O)c1ccc(OC2CCN(CCc3ccccc3)CC2)cc1 (stereo not given) | 6 | -1 | -8 | 7 | 10 | 15
O=[N+]([O-])c1cccc(N/N=C/c2cccc(O)c2O)c1 | -54 | 21 | 25 | 3 | 35 | 65*
Cc1cc(C)n(-c2nc3ccccc3nc2N2CCN(C(=O)c3ccc(F)cc3)CC2)n1 | 14 | 31 | 3 | -10 | 10 | 62*
Clc1cc(/C=N\NC2=NCCN2)cc(Cl)n1 | 9 | 1 | 10 | x | 70* | 12
Cc1ccc(NC(=S)N=Nc2c(O)n(C)c3ccc(S(=O)(=O)N4CCOCC4)cc23)cc1 | x | 23 | x | -9 | 44 | 58*
COc1ccc2[nH]c3c(=O)n(/N=C/c4ccc(OC)c(CN5CCCC5)c4)c(C)nc3c2c1 | 2 | -5 | -6 | -11 | 65* | -13
SMILES | 697 NFkB inh | HSF1 inh | Jurkat NFkB inh | GPR7 antagonist | T cruzi inh | HSF-1 act
O=C(CSc1nc2c(c(=O)[nH]1)CCC2)Nc1ccccc1Cl | 21 | 11 | 8 | 3 | -2 | 26
N#C/C(=C\c1c(Cl)cccc1Cl)c1nn(-c2ccccc2)c(-n2cccc2)c1C#N | -21 | 8 | -11 | -12 | 59* | 10
O=C(Cc1ccc2c(c1)CCCC2)Nc1ccc2ccccc2c1 | -20 | 13 | -13 | -9 | 0 | 57*
COc1cccc(/C=N/Nc2ccc([N+](=O)[O-])cc2)c1O | -47 | 18 | -117 | 11 | -4 | u
CCc1nc(N2CCN(S(=O)(=O)c3ccc(Br)cc3)CC2)c2c(C)c(C)sc2n1 | 18 | 42 | -3 | 6 | 17 | 77*
N/C(=N\OC(=O)c1ccoc1)c1ccc(Br)cc1 | -148 | 30 | -147 | -8 | -4 | 69*
Cc1ccc(CC(=O)O/N=C(\N)c2ccncc2)cc1 | -15 | 4 | -6 | -9 | -5 | -5
O=C(Nc1ccccc1)Nc1ccccc1-n1ccnc1 | -13 | -7 | -6 | 1 | 61* | 9
COCCSc1ccccc1C(=O)Nc1cc(C)cc(C)c1 | -1 | -2 | 7 | -8 | -12 | 14
Cc1cc(-c2csc(NC(=O)c3ccc(C#N)cc3)n2)c(C)n1Cc1ccccc1 | -14 | -6 | 17 | -1 | -17 | 1
Cc1cc(Nc2cccc(Cl)c2)nc(-c2ccccc2O)n1 | 15 | -70* | -4 | 23 | 17 | -77
CN(CC(=O)Nc1ccc(F)cc1)C(=O)c1ccccc1Sc1ccccc1C#N | 4 | x | 11 | x | x | x
COc1cccc(-c2ncc3ccccc3c2COC(=O)c2cccc(Br)c2)c1 | 6 | x | 5 | x | x | x
COc1cc(CNc2ccc(N3CCCC3)cc2)cc(Cl)c1OC | -13 | -11 | 4 | 7 | 73* | 23
CCC(C)(C)n1nnnc1C(C(C)C)N(Cc1ccco1)Cc1cc2cc3c(cc2[nH]c1=O)OCO3 (stereo not given) | 16 | 5 | 4 | -6 | 2 | 10
N#Cc1c(N2CCOCC2)nc(N2CCCCC2)c2c1CCN(C1CCCCC1)C2 | -6 | 5 | 13 | -5 | 71* | -16
Cc1ccc(CNC(=O)Nc2ccccc2)c(C)c1 | -60 | 14 | -63 | -8 | -8 | 3
Cc1ccc2nc(Cl)c3cc(C(=O)N(CCN(C)C)Cc4ccco4)sc3c2c1 | -40 | 14 | -18 | -3 | 56* | 14
COc1ccc(N2CCN(c3ncnc4c3cnn4-c3ccc(C)cc3C)CC2)cc1 | -15 | 47 | 37 | -2 | u | 77*
Cc1cc(C(=O)COc2ccc(C#N)cc2)c(C)n1CC1CCCO1 (stereo not given) | -11 | x | -9 | x | x | x
COC(=O)c1ccc(OC(=O)CS(=O)c2ccccc2[N+](=O)[O-])cc1 (stereo not given) | 23 | 9 | 18 | -2 | -12 | 24
COc1cccc2cc(C(=O)NCc3ccco3)c(=O)oc12 | 3 | 8 | 16 | -6 | 5 | 1
O=C(CN1CCOCC1)Nc1c(C(=O)C2CC2)oc2ccccc12 | 9 | 0 | 0 | -6 | -22 | 27
Cc1ccc(-c2nnc(SCC(=O)Nc3nccs3)n2N)cc1 | 11 | -61* | 2 | -11 | 9 | -64
C=CCn1c(SCc2ccc(F)cc2)nnc1-c1sc2nc(C)cc(C)c2c1N | -12 | -3 | 0 | -8 | 63* | 2
